Measurements: ChEMBL document CHEMBL4376807, “Hydroxamic Acid Derivatives of β-Carboline/Hydroxycinnamic Acid Hybrids Inducing Apoptosis and Autophagy through the PI3K/Akt/mTOR Pathways” (J Nat Prod, 2019)
Activity calls are given as the source filed them. The rule behind the calls is not given here.

Columns and labels:
[1] = molecular target: Histone deacetylase 1 (Homo sapiens, UniProt Q13547); assay: Inhibition of HDAC1 (unknown origin) using Boc-Lys (Ac)-AMC as substrate incubated for 60 mins by fluorimetric assay
Chain of Histone deacetylase 1 (Q13547 whole entry): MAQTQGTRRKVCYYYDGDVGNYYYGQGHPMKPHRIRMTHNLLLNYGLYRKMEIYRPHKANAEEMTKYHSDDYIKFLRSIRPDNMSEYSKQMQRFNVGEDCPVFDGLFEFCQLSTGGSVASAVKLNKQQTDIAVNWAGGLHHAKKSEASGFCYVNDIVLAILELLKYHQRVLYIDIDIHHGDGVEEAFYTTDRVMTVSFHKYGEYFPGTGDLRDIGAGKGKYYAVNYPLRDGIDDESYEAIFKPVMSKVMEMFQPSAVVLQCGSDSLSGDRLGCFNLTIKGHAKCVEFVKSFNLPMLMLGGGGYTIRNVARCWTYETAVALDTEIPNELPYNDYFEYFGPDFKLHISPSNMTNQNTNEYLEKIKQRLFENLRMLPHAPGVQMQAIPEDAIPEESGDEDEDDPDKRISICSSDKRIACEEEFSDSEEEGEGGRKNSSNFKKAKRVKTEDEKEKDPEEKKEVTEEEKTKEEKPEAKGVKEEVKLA

[2] = test system: HepG2; assay: Antiproliferative activity against human HepG2 cells after 72 hrs by MTT assay; type: functional, cell-based; conditions: HepG2, 72 h
[3] = test system: SMMC-7721; assay: Antiproliferative activity against human SMMC7721 cells after 72 hrs by MTT assay; type: functional, cell-based; conditions: SMMC-7721, 72 h
[4] = test system: Bel-7402; assay: Antiproliferative activity against human Bel7402 cells after 72 hrs by MTT assay; type: functional, cell-based; conditions: Bel-7402, 72 h
[5] = test system: Bel-7402; assay: Induction of apoptosis in human Bel7402 cells assessed as increase in cleaved PARP level at 5 uM after 72 hrs by Western blot analysis; type: functional, cell-based
Outline: (§1)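 Subconfluent Bel7402 cells (1.5 × 10^5/mL) exposed to vehicle or compound for 72 h, then lysed. Lysates (0.05 mg/lane) run on 12% SDS-PAGE, transferred to nitrocellulose, blocked in 5% nonfat milk. Probed for Bax, Bcl-2, cleaved caspase-3 and cleaved PARP, with HRP secondary and chemiluminescence. Levels normalized to β-actin; three separate assays, mean ± SD.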

[6] = test system: Bel-7402; assay: Induction of apoptosis in human Bel7402 cells assessed as annexin-V positive cells at 5 uM after 72 hrs by Annexin-V/PI staining based flow cytometry relative to control; type: functional
Outline: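 Bel7402 cells (10 000) cultured overnight, then exposed to compound at 1.0 or 5.0 μM, or vehicle, for 72 h. Harvested, stained with annexin-V APC and 7-AAD for 15 min. Apoptotic percentage measured by flow cytometry (APC ex 633/em 660 nm; 7-AAD ex 488/em 647 nm). Three separate assays, mean ± SD.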

[7] = test system: Bel-7402; assay: Induction of autophagy in human Bel7402 cells assessed as upregulation of LC3-2 level at 5 uM after 24 to 72 hrs by Western blot analysis; type: functional, cell-based
Outline: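 Bel7402 cells (1.5 × 10^5/mL) exposed to compound at indicated doses, or vehicle, for 24 or 72 h. Lysates (0.05 mg/lane) separated on 12% SDS-PAGE, blotted to nitrocellulose, blocked in 5% milk. Probed with anti-LC3, anti-p62 and anti-beclin-1, HRP secondary, chemiluminescent detection. Levels quantified relative to β-actin; three separate assays, mean ± SD.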

[8] = test system: Bel-7402; assay: Induction of apoptosis in human Bel7402 cells assessed as increase in cleaved caspase-3 level at 5 uM after 72 hrs by Western blot analysis; type: functional, cell-based; outline: as §1
[9] = test system: Bel-7402; assay: Induction of autophagy in human Bel7402 cells assessed as accumulation of autophagic vacuoles at 5 uM after 24 hrs by acridine orange staining based fluorescence microscopic method; type: functional, cell-based
Outline: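 Bel7402 cells (10 000) cultured overnight, then exposed to compound at 1.0 or 5.0 μM, or vehicle. Stained with 1 mg/mL acridine orange for 15−20 min, then dye removed. Red versus green fluorescence viewed by fluorescence microscopy at 400×. Representative images from three independent experiments.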

[10] = molecular target: T1, Protein deacetylase HDAC6 (Homo sapiens, UniProt Q9UBN7); assay: Inhibition of human HDAC6 using Boc-Lys (Ac)-AMC as substrate incubated for 60 mins by fluorimetric assay
T1 sequence (Q9UBN7 whole entry): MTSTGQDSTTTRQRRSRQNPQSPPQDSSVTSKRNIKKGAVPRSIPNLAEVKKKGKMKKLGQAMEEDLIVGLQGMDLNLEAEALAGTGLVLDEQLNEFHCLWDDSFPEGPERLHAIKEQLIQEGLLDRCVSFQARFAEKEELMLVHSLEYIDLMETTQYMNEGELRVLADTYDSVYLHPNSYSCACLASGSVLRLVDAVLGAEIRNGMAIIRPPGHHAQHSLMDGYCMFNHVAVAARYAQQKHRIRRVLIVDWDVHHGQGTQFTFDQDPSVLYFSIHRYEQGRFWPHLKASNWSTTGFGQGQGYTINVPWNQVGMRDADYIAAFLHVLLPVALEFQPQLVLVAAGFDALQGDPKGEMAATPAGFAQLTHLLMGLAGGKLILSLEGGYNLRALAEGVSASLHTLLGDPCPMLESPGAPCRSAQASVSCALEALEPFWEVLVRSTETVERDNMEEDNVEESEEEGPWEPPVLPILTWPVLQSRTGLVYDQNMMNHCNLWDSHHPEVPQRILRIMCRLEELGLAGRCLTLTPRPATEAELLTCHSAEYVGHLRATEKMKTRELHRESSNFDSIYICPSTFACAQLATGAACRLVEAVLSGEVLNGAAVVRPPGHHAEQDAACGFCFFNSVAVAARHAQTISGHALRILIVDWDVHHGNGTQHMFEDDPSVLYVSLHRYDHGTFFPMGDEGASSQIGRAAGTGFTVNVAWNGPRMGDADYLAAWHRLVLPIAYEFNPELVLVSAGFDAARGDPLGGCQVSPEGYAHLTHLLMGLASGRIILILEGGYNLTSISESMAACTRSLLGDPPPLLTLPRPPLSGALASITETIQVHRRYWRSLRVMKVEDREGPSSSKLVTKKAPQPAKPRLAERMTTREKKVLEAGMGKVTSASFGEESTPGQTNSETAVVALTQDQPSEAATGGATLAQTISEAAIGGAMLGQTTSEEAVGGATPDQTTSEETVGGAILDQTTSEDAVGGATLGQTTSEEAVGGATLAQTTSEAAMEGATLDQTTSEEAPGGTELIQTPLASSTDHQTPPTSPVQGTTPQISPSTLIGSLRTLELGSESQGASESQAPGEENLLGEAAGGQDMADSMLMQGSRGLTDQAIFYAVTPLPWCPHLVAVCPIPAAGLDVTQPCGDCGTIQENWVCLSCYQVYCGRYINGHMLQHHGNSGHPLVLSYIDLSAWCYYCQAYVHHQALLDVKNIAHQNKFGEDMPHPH

[11] = test system: Huh-7; assay: Antiproliferative activity against human HuH7 cells after 72 hrs by MTT assay; type: functional, cell-based; conditions: Huh-7, 72 h
[12] = molecular target: Histone deacetylase 3 (Homo sapiens, UniProt O15379); assay: Inhibition of human HDAC3 using Boc-Lys (Ac)-AMC as substrate incubated for 60 mins by fluorimetric assay
Chain of Histone deacetylase 3 (O15379 whole entry): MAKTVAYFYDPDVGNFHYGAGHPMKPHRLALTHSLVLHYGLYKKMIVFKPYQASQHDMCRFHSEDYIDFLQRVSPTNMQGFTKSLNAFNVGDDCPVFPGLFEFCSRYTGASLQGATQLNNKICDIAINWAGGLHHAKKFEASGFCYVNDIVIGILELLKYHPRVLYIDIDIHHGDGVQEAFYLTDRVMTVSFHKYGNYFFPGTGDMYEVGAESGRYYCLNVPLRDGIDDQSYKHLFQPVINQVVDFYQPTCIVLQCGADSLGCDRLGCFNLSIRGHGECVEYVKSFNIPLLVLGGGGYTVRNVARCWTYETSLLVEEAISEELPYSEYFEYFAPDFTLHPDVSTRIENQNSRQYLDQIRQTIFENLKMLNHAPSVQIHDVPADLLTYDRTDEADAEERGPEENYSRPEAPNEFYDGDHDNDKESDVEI

[13] = species: Homo sapiens; assay: Selectivity ratio of IC50 for human HDAC3 to IC50 for human HDAC6
Outline: (§2)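 Recombinant human HDAC1, 3, 6 and 8 (fluorimetric kit) incubated with compound over a range of concentrations and Boc-Lys(Ac)-AMC substrate at 37 °C for 60 min. Reaction quenched with lysine developer; after 30 min, fluorescence read at ex 355/em 460 nm. Inhibition taken relative to control and IC50 fitted; ratios built from these IC50s.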

[14] = species: Homo sapiens; assay: Selectivity ratio of IC50 for HDAC1 (unknown origin) to IC50 for human HDAC6; outline: as §2
[15] = molecular target: T2, Histone deacetylase 8 (Homo sapiens, UniProt Q9BY41); assay: Inhibition of human HDAC8 using Boc-Lys (Ac)-AMC as substrate incubated for 60 mins by fluorimetric assay
T2 sequence (Q9BY41 whole entry): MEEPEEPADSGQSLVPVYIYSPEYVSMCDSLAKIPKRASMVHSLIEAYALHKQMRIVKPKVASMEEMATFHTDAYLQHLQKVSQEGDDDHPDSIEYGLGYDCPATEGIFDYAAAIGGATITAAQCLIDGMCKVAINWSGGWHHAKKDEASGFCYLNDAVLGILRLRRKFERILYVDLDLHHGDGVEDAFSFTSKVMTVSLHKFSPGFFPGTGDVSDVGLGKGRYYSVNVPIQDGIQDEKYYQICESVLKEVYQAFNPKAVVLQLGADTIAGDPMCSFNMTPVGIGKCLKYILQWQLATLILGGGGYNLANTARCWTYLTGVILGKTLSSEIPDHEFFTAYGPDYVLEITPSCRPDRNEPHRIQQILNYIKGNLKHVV

[16] = test system: Bel-7402; assay: Induction of autophagy in human Bel7402 cells assessed as accumulation of autophagic vacuoles at 20 uM after 24 hrs by acridine orange staining based fluorescence microscopic method; type: functional, cell-based
Outline: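 Bel7402 cells (10 000) seeded overnight, then exposed alongside vehicle. Stained with acridine orange (1 mg/mL) for 15−20 min. Autophagic vacuoles scored by fluorescence microscopy as red versus green fluorescence at 400×. Representative images from three independent experiments.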

[17] = Inhibition of PI3K/AKT/mTOR signaling in human Bel7402 cells assessed as reduction in mTOR phosphorylation at 20 uM after 24 to 72 hrs by Western blot analysis; type: cell-based
Outline: (§3)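 Bel7402 cells (1.5 × 10^5/mL) treated 24 or 72 h. Lysates (0.05 mg/lane) run on 12% SDS-PAGE, transferred to nitrocellulose, blocked with 5% nonfat milk. Probed for phospho-Akt (Ser473), total Akt, phospho-mTOR, total mTOR and β-actin; HRP secondary, chemiluminescent detection. Bands quantified against vehicle control; mean ± SD of three separate assays.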

[18] = Inhibition of PI3K/AKT/mTOR signaling in human Bel7402 cells assessed as reduction in AKT phosphorylation at 20 uM after 24 to 72 hrs by Western blot analysis; type: cell-based; outline: as §3
[19] = test system: Bel-7402; assay: Induction of apoptosis in human Bel7402 cells assessed as annexin-V positive cells at 20 uM after 72 hrs by […] relative to control; type: functional

Compound | IC50 [1] [nM] | IC50 [2] [µM] | IC50 [3] [µM] | IC50 [4] [µM] | also measured
O=C(CCCCCCC(=O)Nc1ccccc1)NO [VORINOSTAT] |  |  |  |  | Activity [5]: Active; Activity [6]: 45.4%; Activity [7]: Active; Activity [8]: Active; Activity [9]: Active
COc1ccc(-c2nc(NCCCCOc3ccc(/C=C/C(=O)NO)cc3)cc3c2[nH]c2ccccc23)cc1 | 125 | 9.5 | > 12.5 | 8.9 | 
COc1ccc2c(c1)[nH]c1c(C)nccc12 [HARMINE] | > 1000 |  |  |  | Activity [16]: Active; inhibition [17]: Active; inhibition [18]: Active; Activity [19]: 36.1%

The next lines start with results.

IC50 [1] [nM] | IC50 [2] [µM] | IC50 [3] [µM] | IC50 [4] [µM] | Compound | also measured
57 | 3.4 | 4.1 | 4 | COc1ccc(-c2nc(NCCCOc3ccc(/C=C/C(=O)NO)cc3)cc3c2[nH]c2ccccc23)cc1 | 
32 | 4.8 | 4 | 1.8 | COc1ccc(-c2nc(NCCOc3ccc(/C=C/C(=O)NO)cc3OC)cc3c2[nH]c2ccccc23)cc1 | IC50 [10]: 17 nM; IC50 [11]: 2.8 µM; IC50 [12]: 125 nM; Ratio IC50 [13]: 7 to 11; Ratio IC50 [14]: 2; IC50 [15]: > 1000 nM
61 | 5.3 | 7.1 | 4.6 | COc1ccc(-c2nc(NCCCCOc3ccc(/C=C/C(=O)NO)cc3OC)cc3c2[nH]c2ccccc23)cc1 | IC50 [11]: 6.2 µM
75 | 5.8 | 6.3 | 5.2 | COc1ccc(-c2nc(NCCOc3ccc(/C=C/C(=O)NO)cc3)cc3c2[nH]c2ccccc23)cc1 | 
